LMPTP inh = blocks human LMPTP phosphatase; recombinant LMPTP-A, OMFP fluorogenic substrate, fluorescence intensity; inhibition, % at 20 µM; 360,000 compounds, 0.22% hits;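 active = compounds that cut the enzyme signal by at least half of the control window in the single-dose screen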;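 also: plate controls were DMSO wells with enzyme plus substrate for no effect and substrate without enzyme for full effect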
Target sequence (P24666 whole entry, looked up): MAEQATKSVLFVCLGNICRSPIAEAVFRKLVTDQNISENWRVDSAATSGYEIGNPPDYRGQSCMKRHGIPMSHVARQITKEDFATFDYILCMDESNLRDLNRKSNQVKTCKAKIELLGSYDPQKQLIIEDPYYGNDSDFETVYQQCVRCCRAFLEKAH
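Test system: LMPTP-A, protein tyrosine phosphatase of low molecular weight; Input: 0.625 nM enzyme; Incubation: 50 min dark incubation at room temperature; Signal: endpoint fluorescence intensity from OMFP dephosphorylation; Read-out basis: % inhibition versus control wells.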
PP1 inh = PP1-alpha (human) inhibition in PP5 counter-screen | P62136 | purified PP1alpha, OMFP fluorescence | inhibition, % at 6.7 µM | 320,000 compounds, 0.9% hits;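 active = inhibition above the mean inhibition of all tested compounds plus 3 SD, computed separately for each screening campaign, cut at about 15% in these data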
Target sequence (P62136 whole entry, looked up): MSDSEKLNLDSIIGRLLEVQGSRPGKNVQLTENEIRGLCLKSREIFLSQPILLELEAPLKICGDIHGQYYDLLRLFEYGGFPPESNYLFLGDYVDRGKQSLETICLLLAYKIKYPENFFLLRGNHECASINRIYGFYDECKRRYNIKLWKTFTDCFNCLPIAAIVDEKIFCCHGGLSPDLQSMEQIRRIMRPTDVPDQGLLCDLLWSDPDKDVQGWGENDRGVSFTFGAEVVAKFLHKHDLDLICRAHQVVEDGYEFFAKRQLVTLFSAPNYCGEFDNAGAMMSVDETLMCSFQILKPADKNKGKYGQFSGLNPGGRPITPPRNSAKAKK
Scp1 inh = inhibitors of human Scp-1 phosphatase; Q9GZU7; Recombinant Scp1, phosphopeptide, malachite green phosphate absorbance; inhibition, % at 20 µM; 340,000 compounds, 0.88% hits;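 active = inhibition above about 50% at 20 µM, limit read from the data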;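 also: plate controls were DMSO wells with enzyme for no effect and wells lacking enzyme for full effect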
Target sequence (Q9GZU7 76-261 limits assumed): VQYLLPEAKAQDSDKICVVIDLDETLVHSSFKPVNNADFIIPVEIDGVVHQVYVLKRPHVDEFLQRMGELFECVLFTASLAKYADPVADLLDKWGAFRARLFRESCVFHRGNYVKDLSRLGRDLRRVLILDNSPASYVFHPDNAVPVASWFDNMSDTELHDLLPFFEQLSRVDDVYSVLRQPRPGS
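Incubation: 45 min enzyme reaction at room temperature / System: truncated SCP-1 phosphatase (76-261aa) / Reagent: Phospho 17-mer peptide substrate / Buffer or medium: Acidic Tris acetate buffer with magnesium and detergent / Signal: absorbance at 630 nm / Doses: one concentration, 20 µM, with 1.0% DMSO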
STEP inh = STEP (human) phosphatase inhibition; P54829; recombinant STEP, OMFP fluorogenic substrate, fluorescence; inhibition, % at 20 µM; 360,000 compounds, 0.25% hits; AID 588621;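 active = inhibition at 20 µM, scaled per plate between control wells, above about 37%, limit read from the data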;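 also: 0% = DMSO with enzyme and substrate and 100% = substrate only without enzyme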
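Test system: STEP tyrosine phosphatase / Reagent: OMFP at 25 µM / Doses: 20 µM, 1% DMSO / Read-out: percent inhibition scaled to no-enzyme and uninhibited-enzyme controls, plate-pattern corrected / Detection: FITC-channel fluorescence of OMFP product / Medium: Bis-Tris buffer pH 6.0, 2.5 mM DTT, 0.005% Tween 20 / Schedule: 20 min at room temperature, dark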
PP5 inh = PP5 (human) phosphatase inhibition; inhibition, % at 6.7 µM; P53041; purified PP5c, OMFP substrate fluorescence; 320,000 compounds, 0.18% hits;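 active = inhibition above the campaign's mean inhibition across all tested compounds plus 3 SD, cut at about 9.5% in these data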;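 also: 0% = DMSO only and 100% = 100 µM cantharidin control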
* = called active by the depositor; . = no result shown. Only some compounds are listed: those with a hit (about 1.9% of all), similar ones and a draw of the others.

SMILES	LMPTP inh	PP1 inh	Scp1 inh	STEP inh	PP5 inh
O=C(O)CCN1C(=O)/C(=C/c2cn(-c3ccccc3)nc2-c2cccs2)SC1=S	80.9*	.	38.0	73.9*	.
CN1/C(=C\C(=S)NC(=O)c2ccc([N+](=O)[O-])cc2)C(C)(C)c2ccccc21	3.2	-3.2	5.3	0.2	3.4
CCCCn1c(-c2cccc3ccccc23)nc2cc3[nH]c(=O)c(C(C)C)nc3cc21	2.0	16.0*	-3.0	1.9	3.7
CC(=O)c1ccc2cccc3c2c1N=CN3C	0.1	-1.0	-5.2	-4.3	-0.5
COc1ccc(C(=O)CC(=O)c2ccc(OC)cc2)cc1	2.7	-0.1	-18.6	3.9	-0.7
NC1=NC2(CCCC2)n2c(nc3ccccc32)N1	10.3	0.3	-6.7	1.4	-1.2
COc1ccc(Br)cc1/C=c1\sc2nc(-c3ccco3)nn2c1=O	19.2	1.5	88.0*	12.4	1.3
Oc1ccc(N=Nc2ccc3c(c2)OCCO3)c2ncccc12	6.7	15.7*	-9.4	3.6	2.9
CCOP(=O)(OCC)C(NC(=O)C(F)(F)F)c1ccccc1 (stereo not drawn)	-1.0	-0.7	-1.8	-6.4	2.2
Cc1ccc(/C=c2/sc3nnc(-c4ccccc4Cl)n3c2=O)o1	0.7	-1.3	48.9	4.7	-0.5
O=C(O)c1cccc(Cn2c(Cl)c(/C=N/NC(=O)c3cc4ccccc4cc3O)sc2=O)c1	55.1*	7.6	34.4	4.0	-1.1
Cn1c(N)c(C(=O)COC(=O)CCC(=O)c2ccc(F)cc2)c(=O)n(C)c1=O	-0.7	-3.2	-14.1	-3.2	0.4
O=C(C1=C[C@@H](c2csc3ccccc23)C[C@@H](OCc2ccc(CO)cc2)O1)N1CCN(Cc2ccc3c(c2)OCO3)CC1	2.1	15.8*	1.6	1.9	3.9
COc1ccccc1NC(=O)c1ccccc1NS(=O)(=O)N1CCCC1	-6.9	1.8	-11.3	3.9	2.3
COc1cccc(/C=N/Nc2nc(Nc3ccc([N+](=O)[O-])cc3)nc(N3CCCC3)n2)c1O	6.9	15.5*	-2.5	5.5	5.5
O=C(Nc1ccc(Cl)c(Cl)c1)Nc1nnc(-c2ccncc2)s1	35.6	2.7	97.4*	79.4*	1.9
O=C1/C(=C\c2ccco2)SC(=S)N1Cc1ccccc1	6.0	3.7	-2.3	2.5	1.6
COc1c(O)cc2c(c1O)C1OC(CO)C(O)C(O)C1OC2=O (stereo not drawn)	-0.8	-4.5	-11.3	-0.4	-1.3
CCOC(=O)C1CCN(c2nc(N)c3c(N)nc(SCC(=O)O)cc3c2C#N)CC1	23.4	.	101.5*	22.1	.
N#CC1=C(N)OC2=C(C(=O)CCC2)[C@]12C(=O)N(CC(N)=O)c1ccccc12	-0.5	-0.8	-2.9	-0.6	0.1
CCCN(CCC)C1=CC(=[N+]2CCCC2)CC(C)(C)C1	-1.7	-1.3	76.9*	-1.0	-0.7
COc1cccc(NC(=S)N(C)C2CCN(C)CC2)c1	-7.1	5.2	-9.7	1.7	-0.4
COc1cccc(C2C(C(=O)c3cc4ccccc4o3)=C(O)C(=O)N2c2cc(C)on2)c1 (stereo not drawn)	12.2	24.9*	-11.3	8.5	-0.1
CCN(CC)C(=O)COC(=O)c1cc(-c2ccco2)nc2ccccc12	30.6	.	82.1*	0.7	.
O=C(O)C1=CC(=C(c2ccc(O)c(C(=O)O)c2)c2ccc(O)c(C(=O)O)c2)C=CC1=O	.	82.4*	.	.	-1.3
SMILES	LMPTP inh	PP1 inh	Scp1 inh	STEP inh	PP5 inh
COC(=O)c1c(Sc2ccccc2)c2ccccc2n1C	0.3	-2.6	61.3*	-2.4	-0.9
COc1ccc(/C(O)=C2/C(=O)C(=O)N(c3ccccn3)C2c2ccc(OC)cc2)cc1 (stereo not drawn)	2.2	.	-0.9	5.8	.
O=C(NCCc1ccccc1)c1ccc2nc(-c3ccco3)c(-c3ccco3)nc2c1	58.7*	11.9	77.4*	5.8	4.8
CCc1ccccc1NC(=O)CN(C)C(=O)COC(=O)c1c(Cl)cccc1Cl	1.0	.	15.6	-3.1	.
CN(C)S(=O)(=O)c1cccc(-c2nn(-c3ccccc3)cc2/C=C2\SC(=S)NC2=O)c1	-1.1	16.6*	-10.4	3.1	3.7
COc1ccccc1C(CCNCc1ccc(N(C)C)cc1)c1ccc(OC(C)C)cc1 (stereo not drawn)	5.8	15.6*	-4.2	2.7	1.2
Cc1ccc(/C=C2\SC(=S)N(CC3CCCO3)C2=O)o1 (stereo not drawn)	2.7	2.6	7.4	2.7	3.8
O=C(N/N=C/c1cc(Br)c(Br)o1)c1ccc2c(c1)OCCO2	34.7	3.5	83.8*	9.5	-0.9
CCSc1nc2ccccc2n1CC(=O)O	-1.3	-4.3	-1.4	-1.4	-2.5
COC(=O)\C(C(C)=O)=C(/C=C/C=C/C=C/N(C)C)N(C)C	0.9	-1.1	74.0*	10.2	2.5
CCN(CC)S(=O)(=O)c1ccc2c(c1)nc(CCC(=O)Nc1ccc3c(c1)OCO3)n2CC	1.9	15.2*	6.6	-2.0	0.0
CCN(CC)c1ccc(/C=N/NC(=O)c2c(-c3ccccc3)noc2C)cc1	1.4	3.0	-5.2	1.8	2.9
O=C(NC1CCCC1)c1ccc(CNc2c(N3CCOCC3)c(=O)c2=O)cc1	-0.8	-2.2	-2.8	-1.1	-1.1
Fc1ccccc1-c1nc(NC2CCCC2)c2ccccc2n1	69.6*	0.2	-1.6	-1.9	2.4
CN(C)S(=O)(=O)c1ccc(C(=O)OCC(=O)c2ccc3c(c2)NC(=O)CO3)cc1	56.9*	-2.1	-8.4	5.5	0.1
COc1cc(C(=O)NC(=S)Nc2ccc(NC(=O)c3ccco3)cc2)cc(OC)c1OC	-0.8	-3.2	-1.4	-2.3	1.9
CC(C)C[C@H]1CNC(=S)N1C[C@H]1CCCN1C[C@H](CC(C)C)N1C[C@H](Cc2ccc(O)cc2)N(CCc2ccccc2)C1=S	4.7	.	.	3.4	.
COc1cc(-c2nnc(SCc3cc(=O)oc4cc(O)c(O)cc34)o2)cc(OC)c1OC	62.6*	7.6	72.8*	17.3	2.3
CCCCCCC(=O)Nc1ccc(C(=O)N/N=C/c2cccnc2)cc1	-0.4	0.8	25.2	13.4	1.0
CCN1/C(=C/c2ccc3cc(C)ccc3[n+]2CC)Sc2ccc3sccc3c21	84.1*	-0.8	46.6	15.5	-0.9

Screens from PubChem.
